Experimental findings from the RNAGym collection of RNA variant scans (doi:10.1126/science.aae0568) are described below.

This sample holds only a part of the variants without activity.

The chains are these.
B1: tRNA (parent)
chain: GUUCCGUUGGCGUAAUGGUAACGCGUCUCCCUCCUAAGGAGAAGACUGCGGGUUCGAGUCCCGUACGGAACG

The variants in this data set derive from B1. The experiment in a line: yeast fitness relative to wild type (ratio to wild type); higher = fitter; tRNA-Arg(CCU), competitive growth, 37 C, YPD. The method in brief:
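Start and end populations of a pooled competition were compared by 100-nucleotide paired-end sequencing of gene amplicons. The Saccharomyces cerevisiae strains carried tRNA-Arg(CCU) gene variants at the native genomic locus, synthesised with a 3% per-site mutation rate at 69 sites, and competed in YPD at 37°C for 24 hours in six parallel replicates. Darwinian fitness relative to wild type was based on the change in genotype frequencies. Genotypes required ≥ 100 starting reads, and estimates < 0.5 were set to 0.5.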
In the case of GUUCCGUUGGCGUAAUGGUAACGUGUCUCCCUCCUAAGGAGAAGACUGCGGGUUCGGGUCGCGUACGGAACG [C24U A57G C61G], the yeast fitness was not above 0.5.

With GUUCCGUUGGCGUAAUGGUAACGUGUCUGCCUCCUAACGAGCAGACUGCGGGUUCGAGUCCCGUACGGAACG [C24U C29G G38C A42C], the yeast fitness was not above 0.5. In the case of GUUCCGUUGGCGUAAUGGUAACGUGUCUCUCUCCUAAGGAGAAGACUGCGGGUUCGGGUCCCGUAUGGAACG [C24U C30U A57G C66U], the yeast fitness came to 0.538.

Regarding GUUCCGUUGGCGUAAUGGUAACGUGUCUCCUUCCUAAGGAGAAGACUGCGGGUUCGAGUCCCGUACGGAACG [C24U C31U], the yeast fitness was found to be 0.96. On to GUUCCGUUGGCGUAAUGGUAACGUGUCUCCGUCCUAAGGAGAAGACUGCGGGUUCGAGUCCCGUACGGAACG [C24U C31G], for which the yeast fitness was determined as 0.845. In the case of GUUCCGUUGGCGUAAUGGUAACGUGUCUCCCUACUAAGGAGAAGACCGCGGGUUCGAGUCCCGUACGGAACG [C24U C33A U47C] it was 0.516; in that of GUUCCGUUGGCGUAAUGGUAACGUGUCUACCACCUAAGGAGAAGAGUGCGGGUUCGCGUCCCGUACGGAACG [C24U C29A U32A C46G A57C], 0.5; in that of GUUCCGUUGGCGUAAUGGUAACGUGUCUCUCUCCUAAGGAGAAGACUGCGGGUUCGAGUCCCAUACGGAACG [C24U C30U G63A], 0.502. In the case of GUUCCGUUGGCGUAAUGGUAACGUGUGUCCCUCCUAAGGAGAAGACUGCGGGUUCGAGUCCCGUCCGGAACG [C24U C27G A65C], the yeast fitness was not above 0.5. With GUUCCGUUGGCGUAAUGGUAACGUGUCUCGCUCCUAAGGAGAAGACUGCGGGUUCGAGUCUCGUUUGGAACG [C24U C30G C61U A65U C66U], the yeast fitness is not above 0.5. As for GUUCCGUUGGCGUAAUGGUAACGUGUUUCCCUCCUAAGGAGAAGACUGCCGGUUCGAGUCCCGUACGGAACG [C24U C27U G50C], the figure is not above 0.5; as for GUUCCGUUGGCGUAAUGGUAACGUGUCUCACUCCUAAGGAGAAGACUGCGGGUUCGAGUCCCGUGCGGAACG [C24U C30A A65G], not above 0.5. In the case of GUUCCGUUGGCGUAAUGGUAACGUGUCUCCCUCCUAAGGAGAAGACUGCGGGUUCGAGUCCCGUACGGUACG [C24U A69U] it was 0.99; in that of GUUCCGUUGGCGUAAUGGUAACGUGUCUCCCUCCUAAGGAGAAGACUGCGGGUUCGAGUCCCGUACGGCACG [C24U A69C], 0.887; in that of GUUCCGUUGGCGUAAUGGUAACGUGUAUCCCUCCUAAGGAGAAGACUGCGGGAUCGAGUCCCGUAUGGAACG [C24U C27A U53A C66U], not above 0.5. As for GUUCCGUUGGCGUAAUGGUAACGUGUCUCUCUCCUAAGGCGAAGACUGCGGGUUCGAGUCCCGUACGCAACG [C24U C30U A40C G68C], the figure is 0.545; as for GUUCCGUUGGCGUAAUGGUAACGUGUCUCCAUCCUAAGGAGACGACUGCGGGUUCGACUCCCGGACGGAACG [C24U C31A A43C G58C U64G], not above 0.5.

Take GUUCCGUUGGCGUAAUGGUAACGUGUUUCCCUCCUAAGGAGACGACUGCGGGUUCGAGUCCCGUACGGAACG [C24U C27U A43C]: the yeast fitness stood at 1.04. For GUUCCGUUGGCGUAAUGGUAACGUGUCUCCCUACUAAGGGGAAGACUGCGGGUUCGAGUCCCGUACGGAACG [C24U C33A A40G], the yeast fitness is 0.513. Consider GUUCCGUUGGCGUAAUGGUAACGUGUCUACCACCUAAGGAGAAGAGUGCGGGUUCGAGUCCCGUACGGAUCG [C24U C29A U32A C46G A70U], for which the yeast fitness is not above 0.5. For the variant GUUCCGUUGGCGUAAUGGUAACGUGUCUCUGUCCUAAGGAGAAGACUGCGGGUUCGGGUCCCGUACGGAACG [C24U C30U C31G A57G], the yeast fitness worked out at 0.576. As for GUUCCGUUGGCGUAAUGGUAACGUGUCUCCCUCCUAAGGAGAAGACUGCGGGUUCGCGUCCCGUACGUAACG [C24U A57C G68U], the figure is not above 0.5; as for GUUCCGUUGGCGUAAUGGUAACGUGUCUGCCUCCUAAGGAGAAGACUGCGGGUUCGAGUUCCGUAUGGAACG [C24U C29G C60U C66U], not above 0.5.

With GUUCCGUUGGCGUAAUGGUAACGUGUCUCCGUCCUAAGGAGAAAACUGCGGGUUCGAGUCCCGAACGGAACG [C24U C31G G44A U64A], the yeast fitness was not above 0.5. As for GUUCCGUUGGCGUAAUGGUAACGUGUCUCUCUCCUAAGGAGAAGACUGCGGGUUCGACUCCCGUACGGAGCG [C24U C30U G58C A70G], the figure is not above 0.5; as for GUUCCGUUGGCGUAAUGGUAACGUGUGUCCCUCCUAAGGAGAAGACUGCGGGUUCGAGACCCGUACGGAGCG [C24U C27G U59A A70G], not above 0.5. GUUCCGUUGGCGUAAUGGUAACGUGUAUCUCUCCUAAGGAGAAGACUGCGGGUUCGAGUCCCGUACGGAACG [C24U C27A C30U]: the yeast fitness amounted to 0.597.

As for GUUCCGUUGGCGUAAUGGUAACGUGUCUGCCUCCUAAGGAGAAGACUGCGGGUUCGAGUCCCGUACGGAACG [C24U C29G], the yeast fitness turned out to be 0.674. In the case of GUUCCGUUGGCGUAAUGGUAACGUGUCUCCAUCCUAAGGAGAAGACUGCGGGUUGGUGUCCCGUACGGAACG [C24U C31A C55G A57U] it was 0.532. As for GUUCCGUUGGCGUAAUGGUAACGUGUCUCCUUCCUAAGGAGGAGACUGCGGGUUCGAGUCCCGUACGGAACG [C24U C31U A42G], the figure is 0.574; as for GUUCCGUUGGCGUAAUGGUAACGUGUCUCCAUCCUAAGGAGAAGACUGCGGGUGCGAGUCCCGUACGGAACG [C24U C31A U54G], 0.75; as for GUUCCGUUGGCGUAAUGGUAACGUGUCUCUCUCCUAACGAGAAGACUGCGGGUUCGAGUCCCGUACGGAACG [C24U C30U G38C], 0.55. In the case of GUUCCGUUGGCGUAAUGGUAACGUGUCUCCGUCCUAAGGAGAAGACUGCGGGUUCGAGUCCCGUUCGGAACG [C24U C31G A65U] it was 0.508; in that of GUUCCGUUGGCGUAAUGGUAACGUGUCUCCCUCCUAAGGAGAAGACUGCGGGUUCGAGUCCCGUACGGCCCG [C24U A69C A70C], 0.536; in that of GUUCCGUUGGCGUAAUGGUAACGUGUCUUCCUCCUAAGGAGGAGACUGCGGGUUCGAGCCCCGUACGGAACG [C24U C29U A42G U59C], not above 0.5. As to GUUCCGUUGGCGUAAUGGUAACGUGUCUCCGUCCUAAGGAGAAAACUGCGGGUUCGAGUCCCGUACGGAACG [C24U C31G G44A], the yeast fitness worked out at 0.508. In the case of GUUCCGUUGGCGUAAUGGUAACGUGUCUCCCUGUUAAGGAGAAGACUGCGGGUUCGAGUCCCGUACGGAACG [C24U C33G C34U] it was 0.672. Regarding GUUCCGUUGGCGUAAUGGUAACGUGUCUUCCUCCUAAGGAGGAGACUGCGGGUUCGAGACUCGUACGGAACG [C24U C29U A42G U59A C61U], the yeast fitness is not above 0.5.
